The results in this text go back to ChEMBL document CHEMBL1124806, “Synthesis of quaternary amine ether lipids and evaluation of neoplastic cell growth inhibitory properties” (J Med Chem, 1990).

Each structure is given as a SMILES string. Some results are limits rather than exact numbers.

Assay [1] deals with HL-60. Description: Inhibition of neoplastic cell proliferation with the HL-60 human promyelocytic leukemia cells. Conditions: read-out: ID50 (the source's name). Format: functional. An outline of the steps:
(§1)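 HL-60 cells are kept in RPMI 1640 with 10% FBS and 2 mM glutamine under 5% CO2. They are seeded at 5 × 10^5 cells/mL with a range of lipid concentrations, diluted into medium from 1 mg/mL ethanol stocks. After 48 h, viable cells are counted by hemocytometer with trypan blue. ID50 values are averaged, and SD is taken from the averaged ID50s.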

The next assay concerns the target Protein kinase C (PKC). The assay can be described thus: Inhibition of Protein Kinase C (PKC) isolated from HL-60 human promyelocytic leukemia cells. Format: cell-free. Put shortly:
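Partially purified PKC from HL-60 cells, pH 7.5, in 25 mM Tris, 10 mM MgCl2, 0.1 mM CaCl2, 40 μg/mL histone, 20 μg/mL phosphatidylserine, 2.5 μM OAG, and 10 μM ATP with [γ-32P]ATP. Analogue in ethanol is added before the enzyme starts the reaction, with a 0.1% ethanol control. The reaction runs 20 min at 30 °C and is stopped with BSA and ice-cold 25% TCA. Filter-bound 32P-histone is counted; duplicates.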

Assay [2] relates to HL-60. Description: Inhibition of neoplastic cell proliferation in the HL-60 human promyelocytic leukemia cells. Conditions: read-out: ID50 (the source's name). The assay is classed as functional. Put shortly: as §1

Consider `CCCCCCCCCCCCCCCCSCC(C[N+](C)(C)CCCO)OCC` (stereo unspecified), for which the IC50 in the assay with HL-60 [1] came to 2.95 µM.

On to `CCCCCCCCCCCCCCCCCCSCC(C[N+](C)(C)CCCO)OC.[I-]` (stereo unspecified), for which the IC50 worked out at 5 µM against Protein kinase C (PKC) and 3.35 µM in the assay with HL-60 [2].

With `CCCCCCCCCCCCCCCCOCC(C[N+](C)(C)C)OC.[Br-]` (stereo unspecified), the results for the IC50 against Protein kinase C (PKC) and with HL-60 [2] were greater than 40 µM and 1.59 µM, respectively.

Take `CCCCCCCCCCCCCCCCOCCC[N+](C)(C)C.[Br-]`: the IC50 against Protein kinase C (PKC) is greater than 40 µM; in the assay with HL-60 [2], 1.61 µM.

As to `CCCCCCCCCCCCCCCCOCC(COCCCC[N+](C)(C)C)OCC.[Br-]` (stereo unspecified), the figures for the IC50 on Protein kinase C (PKC) and in the assay with HL-60 [2] were greater than 40 µM and 1.86 µM, respectively.

In the case of `CCCCCCCCCCCCCCCCOCC(C[n+]1ccccc1)OCC` (stereo unspecified), the IC50 in the assay on HL-60 [2] was determined as 1.01 µM.

In the case of `CCCCCCCCCCCCCCCCOCC(COCC[N+](C)(C)C)OC.[Br-]` (stereo unspecified), the IC50 is 31 µM against Protein kinase C (PKC) and 1.85 µM in the assay on HL-60 [2].

Take `CCCCCCCCCCCCCCCCOCC(C[N+]1(C)CCC(O)CC1)OCC` (stereo unspecified): in the assay with HL-60 [2], the IC50 was 2.72 µM.

`CCCCCCCCCCCCCCCCOCC(COCCCC[N+](C)(C)C)OC.[Br-]` (stereo unspecified): the results for the IC50 against Protein kinase C (PKC) and in the assay with HL-60 [2] were greater than 40 µM and 2.3 µM, respectively.

In the case of `CCCCCCCCCCCCCCCCOCC(COCCCC[n+]1ccccc1)OCC` (stereo unspecified), the IC50 in the assay with HL-60 [2] was found to be 0.78 µM.

In the case of `CCCCCCCCCCCCCCCCCC1OCC(COCCCC[N+](C)(C)C)O1` (stereo unspecified), in the assay with HL-60 [2], the IC50 stood at 2.82 µM.

Take `CCCCCCCCCCCCCCCCCCOCC(COCCCC[N+](C)(C)C)OCC` (stereo unspecified): in the assay on HL-60 [2], the IC50 came out at 1.26 µM.

As to `CCCCCCCCCCCCCCCCSCC(COCCCC[N+](C)(C)C)OCC` (stereo unspecified), the IC50 in the assay on HL-60 [2] stood at 1.83 µM.

As for `CCCCCCCCCCCCCCCCOCC(COCCC[N+](C)(C)C)OC` (stereo unspecified), in the assay with HL-60 [2], the IC50 was found to be 1.2 µM.

On to `CCCCCCCCCCCCCCCCCC1OCC(C[N+](C)(C)CCCO)O1.[Br-]` (stereo unspecified), for which the IC50 stood at 13 µM against Protein kinase C (PKC) and 6.47 µM in the assay with HL-60 [2].

Regarding `CCCCCCCCCCCCCCCCOCC(COCCCCCCCCCC[N+](C)(C)C)OC` (stereo unspecified), the IC50 in the assay on HL-60 [2] came out at 3.79 µM.

Turning to `CCCCCCCCCCCCCCCCOCC(COCCCCCC[N+](C)(C)C)OC.[Br-]` (stereo unspecified), the IC50 on Protein kinase C (PKC) was greater than 40 µM; with HL-60 [2] it was 1.75 µM.

On to `CCCCCCCCCCCCCCCCOCCCOCCCC[N+](C)(C)C`, for which, in the assay with HL-60 [2], the IC50 amounted to 1.56 µM.

With `CC1(C)OCC(C[N+](C)(C)CCO)O1` (stereo unspecified), in the assay with HL-60 [2], the IC50 is greater than 10 µM.

Consider `CCCCCCCCCCCCCCCCCCOCC(COP(=O)([O-])OCC[N+](C)(C)C)OC` (stereo unspecified) [EDELFOSINE], for which the IC50 on Protein kinase C (PKC) came out at 12 µM; in the assay on HL-60 [2], 2.01 µM.

Turning to `CCCCCCCCCCCCCCCCSCC(C[N+](C)(C)CCO)OCC` (stereo unspecified), the IC50 with HL-60 [1] amounted to 3.72 µM.

`CCCCCCCCCCCCCCCCOCCC[n+]1ccccc1.[Br-]`: the IC50 is greater than 40 µM at Protein kinase C (PKC) and 0.82 µM in the assay on HL-60 [2].

For `CCCCCCCCCCCCCCCCOCC(C[N+](CC)(CC)CC)OCC` (stereo unspecified), in the assay on HL-60 [2], the IC50 was found to be 0.68 µM.

On to `CCCCCCCCCCCCCCCCSCC(C[N+](C)(C)C)OC.[Br-]` (stereo unspecified), for which the IC50 is 25 µM against Protein kinase C (PKC) and 2.2 µM in the assay on HL-60 [2].

As to `CCCCCCCCCCCCCCCCSCC(C[N+](C)(C)CCO)OC` (stereo unspecified), the IC50 in the assay on HL-60 [1] came to 4.66 µM.
